Values belong to the compound of their own block, whether it stands above or below them. Activity calls are given as the source filed them. The calls are words filed in the database; no cut-off is given here.
Key:
[1] = tested on: INA-6; assay: Downregulation of NVP-AUY922-induced HSF-1 mRNA expression in human INA-6 cells at 10 uM preincubated for 4 hrs followed by NVP-AUY922 addition measured after 4 hrs by RT-PCR method; format: functional, cell-based
Summary of the method: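 INA-6 myeloma cells were treated with the dual DNA-PK/mTOR inhibitor for 4 h, then co-treated with 10 nM NVP-AUY922 for a further 4 h. Total RNA was isolated and HSF1 and HSP72 mRNA was measured by RT-PCR. Values were normalized to α-tubulin.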

[2] = tested on: INA-6; assay: Inhibition of heat shock response in human INA-6 cells assessed as reduction in HSF-1 mediated upregulation of the HSP72 protein expression at 10 uM preincubated for 4 hrs followed by HSP90 inhibitor and HSR inducer NVP-AUY922 addition measured after 4 hrs by Western blot method; format: functional, cell-based
Summary of the method: (§1)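 INA-6 cells given the dual DNA-PK/mTOR inhibitor NU7441 for 4 h, then co-treated with 10 nM NVP-AUY922 for 4 h more. Protein lysates analysed by Western blot for HSF1, phospho-HSF1, HSP72 and HSP27, with α-tubulin as loading control.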

[3] = molecular target: T1, Heat shock factor protein 1 (Homo sapiens) (UniProt Q00613); assay: Inhibition of NVP-AUY922-induced HSF-1 phosphorylation in human INA-6 cells at 10 uM preincubated for 4 hrs followed by NVP-AUY922 addition measured after 4 hrs by Western blot method; format: cell-based; summary of the method: as §1
T1 sequence (whole entry): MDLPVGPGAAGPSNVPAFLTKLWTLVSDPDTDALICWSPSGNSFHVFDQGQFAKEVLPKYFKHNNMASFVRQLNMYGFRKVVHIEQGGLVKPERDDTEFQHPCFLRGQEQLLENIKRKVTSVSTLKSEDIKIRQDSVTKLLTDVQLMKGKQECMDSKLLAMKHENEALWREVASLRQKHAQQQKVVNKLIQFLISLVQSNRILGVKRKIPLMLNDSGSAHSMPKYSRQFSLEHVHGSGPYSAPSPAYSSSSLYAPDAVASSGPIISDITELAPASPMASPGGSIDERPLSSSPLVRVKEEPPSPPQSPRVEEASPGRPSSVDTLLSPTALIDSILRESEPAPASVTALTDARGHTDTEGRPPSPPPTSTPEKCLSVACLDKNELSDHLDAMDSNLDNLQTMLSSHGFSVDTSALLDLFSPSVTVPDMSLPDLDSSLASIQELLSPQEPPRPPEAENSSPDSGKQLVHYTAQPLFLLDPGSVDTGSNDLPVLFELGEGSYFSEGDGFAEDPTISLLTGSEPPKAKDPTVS

[4] = tested on: INA-6; assay: Inhibition of heat shock response in human INA-6 cells assessed as reduction in HSF-1 mediated upregulation of the HSP72 mRNA expression at 10 uM preincubated for 4 hrs followed by HSP90 inhibitor and HSR inducer NVP-AUY922 addition measured after 4 hrs by RT-PCR method; format: functional, cell-based
Summary of the method: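 Cells pretreated 4 h with NU7441, then 10 nM NVP-AUY922 added for 4 h. Total mRNA isolated; HSF1 and HSP72 levels determined by RT-PCR and normalized to α-tubulin.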

[5] = tested on: INA-6; assay: Downregulation of NVP-AUY922-induced HSF-1 protein expression in human INA-6 cells at 10 uM preincubated for 4 hrs followed by NVP-AUY922 addition measured after 4 hrs by Western blot method; format: functional, cell-based
Summary of the method: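 INA-6 cells received the dual DNA-PK/mTOR inhibitor for 4 h, then 10 nM NVP-AUY922 was added for another 4 h. Protein lysates were Western blotted for HSF1, phospho-HSF1, HSP72 and HSP27, with α-tubulin as the loading control.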

[6] = tested on: INA-6; assay: Inhibition of heat shock response in human INA-6 cells assessed as reduction in HSF-1 mediated upregulation of the heat shock protein HSP27 at 12.5 uM preincubated for 4 hrs followed by HSP90 inhibitor and HSR inducer NVP-AUY922 addition measured after 4 hrs by ELISA; format: functional, cell-based
[7] = tested on: INA-6; assay: Inhibition of heat shock response in human INA-6 cells assessed as reduction in HSF-1 mediated upregulation of the heat shock protein HSP72 at 12.5 uM preincubated for 4 hrs followed by HSP90 inhibitor and HSR inducer NVP-AUY922 addition measured after 4 hrs by Western blot method; format: functional, cell-based
Summary of the method: (§2)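 INA-6 myeloma cells pretreated with test compound for 4 h, then co-treated with the HSP90 inhibitor/HSR inducer NVP-AUY922 for a further 4 h. Cells harvested; HSP72, HSP27, HSF1 or phospho-HSF1 probed by Western blot with β-actin as loading control. DMSO-only cells were the negative control; NVP-AUY922-only cells were the positive control.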

[8] = tested on: INA-6; assay: Effect on NVP-AUY922-induced HSF-1 mRNA expression in human INA-6 cells at 12.5 uM preincubated for 4 hrs followed by NVP-AUY922 addition measured after 4 hrs by RT-PCR method; format: functional, cell-based
Summary of the method: (§3)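 INA-6 cells exposed to compound for 4 h, then co-treated with 10 nM NVP-AUY922 for another 4 h. Total RNA isolated; HSP27, HSP72 and HSF1 transcripts measured by real-time PCR and normalized to α-tubulin. Means and standard deviations from three independent experiments.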

[9] = tested on: INA-6; assay: Inhibition of heat shock response in human INA-6 cells assessed as reduction in HSF-1 mediated upregulation of the heat shock protein HSP27 at 12.5 uM preincubated for 4 hrs followed by HSP90 inhibitor and HSR inducer NVP-AUY922 addition measured after 4 hrs by Western blot method; format: functional, cell-based; summary of the method: as §2
[10] = tested on: INA-6; assay: Inhibition of heat shock response in human INA-6 cells assessed as reduction in HSF-1 mediated upregulation of the heat shock protein HSP72 at 12.5 uM preincubated for 4 hrs followed by HSP90 inhibitor and HSR inducer NVP-AUY922 addition measured after 4 hrs by ELISA; format: functional, cell-based
Summary of the method: (§4)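 HSP72 quantified by ELISA in the same protein lysates used for Western blots. INA-6 cells received compound for 4 h, then NVP-AUY922 co-treatment for 4 h more to stimulate HSF1. DMSO-only and NVP-AUY922-only cells served as negative and positive controls.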

[11] = tested on: INA-6; assay: Induction of apoptosis in human INA-6 cells at 6.3 to 8.6 uM after 72 hrs by annexin V-FITC/propidium iodide staining-based flow cytometry method; format: functional, cell-based
Summary of the method: (§5)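 INA-6 cells incubated three days with DMSO or increasing compound concentrations. Viability read by annexin V-FITC/propidium iodide staining and flow cytometry. Double-negative (viable) fractions used to fit dose-response curves from three independent experiments; mean ± SD reported.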

[12] = tested on: INA-6; assay: Downregulation of NVP-AUY922-induced HSF-1 protein expression in human INA-6 cells at 25 uM preincubated for 4 hrs followed by NVP-AUY922 addition measured after 4 hrs by Western blot method; format: functional, cell-based
Summary of the method: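 INA-6 cells were pre-treated with compound for 4 h, then co-treated with the HSP90 inhibitor NVP-AUY922 for an additional 4 h. Cells were harvested and blotted for HSP72, HSP27, HSF1 or phospho-HSF1, with β-actin as the loading control. DMSO-only cells served as the negative control and NVP-AUY922-only cells as the positive control.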

[13] = tested on: INA-6; assay: Inhibition of heat shock response in human INA-6 cells assessed as reduction in HSF-1 mediated upregulation of the heat shock protein HSP72 at 25 uM preincubated for 4 hrs followed by HSP90 inhibitor and HSR inducer NVP-AUY922 addition measured after 4 hrs by Western blot method; format: functional, cell-based; summary of the method: as §2
[14] = tested on: INA-6; assay: Inhibition of heat shock response in human INA-6 cells assessed as reduction in HSF-1 mediated upregulation of the heat shock protein HSP27 at 25 uM preincubated for 4 hrs followed by HSP90 inhibitor and HSR inducer NVP-AUY922 addition measured after 4 hrs
[15] = molecular target: T1, Heat shock factor protein 1 (Homo sapiens); assay: Inhibition of NVP-AUY922-induced HSF-1 phosphorylation at S326 residue in human INA-6 cells at 25 uM preincubated for 4 hrs followed by NVP-AUY922 addition measured after 4 hrs by Western blotting method; format: cell-based; summary of the method: as §2
[16] = tested on: INA-6; assay: Induction of apoptosis in human INA-6 cells preincubated for 4 hrs followed by NVP-AUY922 addition measured after 68 hrs by annexin V-FITC/propidium iodide staining-based flow cytometry method; format: functional, cell-based
Summary of the method: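 INA-6 cells received DMSO or test compound for 72 h. At 4 h, DMSO or 10 nM NVP-AUY922 was added for the remaining 68 h. Viable fraction measured by annexin V-FITC/PI flow cytometry and expressed relative to the matching DMSO controls; means ± SD of three independent experiments.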

[17] = tested on: INA-6; assay: Inhibition of heat shock response in human INA-6 cells assessed as reduction in HSF-1 mediated upregulation of the heat shock protein HSP72 at 25 uM preincubated for 4 hrs followed by HSP90 inhibitor and HSR inducer NVP-AUY922 addition measured after 4 hrs by ELISA; format: functional, cell-based; summary of the method: as §4
[18] = tested on: INA-6; assay: Inhibition of heat shock response in human INA-6 cells assessed as reduction in HSF-1 mediated upregulation of the heat shock protein HSP27 at 25 uM preincubated for 4 hrs followed by HSP90 inhibitor and HSR inducer NVP-AUY922 addition measured after 4 hrs by Western blot method; format: functional, cell-based; summary of the method: as §2
[19] = tested on: INA-6; assay: Effect on NVP-AUY922-induced HSF-1 mRNA expression in human INA-6 cells at 25 uM preincubated for 4 hrs followed by NVP-AUY922 addition measured after 4 hrs by RT-PCR method; format: functional, cell-based; summary of the method: as §3
[20] = tested on: INA-6; assay: Downregulation of NVP-AUY922-induced HSF-1 protein expression in human INA-6 cells at 50 uM preincubated for 4 hrs followed by NVP-AUY922 addition measured after 4 hrs by Western blot method; format: functional, cell-based; summary of the method: as §2
[21] = tested on: INA-6; assay: Inhibition of heat shock response in human INA-6 cells assessed as reduction in HSF-1 mediated upregulation of the heat shock protein HSP27 at 50 uM preincubated for 4 hrs followed by HSP90 inhibitor and HSR inducer NVP-AUY922 addition measured after 4 hrs by ELISA; format: functional, cell-based
[22] = tested on: INA-6; assay: Inhibition of heat shock response in human INA-6 cells assessed as reduction in HSF-1 mediated upregulation of the heat shock protein HSP72 at 50 uM preincubated for 4 hrs followed by HSP90 inhibitor and HSR inducer NVP-AUY922 addition measured after 4 hrs by Western blot method; format: functional, cell-based; summary of the method: as §2
[23] = tested on: INA-6; assay: Inhibition of heat shock response in human INA-6 cells assessed as reduction in HSF-1 mediated upregulation of the heat shock protein HSP72 at 50 uM preincubated for 4 hrs followed by HSP90 inhibitor and HSR inducer NVP-AUY922 addition measured after 4 hrs by ELISA; format: functional, cell-based; summary of the method: as §4
[24] = molecular target: Heat shock factor protein 1 (Homo sapiens) (UniProt Q00613); assay: Inhibition of NVP-AUY922-induced HSF-1 phosphorylation at S326 residue in human INA-6 cells at 50 uM preincubated for 4 hrs followed by NVP-AUY922 addition measured after 4 hrs by Western blot method; format: cell-based; summary of the method: as §2
[25] = tested on: INA-6; assay: Inhibition of heat shock response in human INA-6 cells assessed as reduction in HSF-1 mediated upregulation of the heat shock protein HSP27 at 50 uM preincubated for 4 hrs followed by HSP90 inhibitor and HSR inducer NVP-AUY922 addition measured after 4 hrs by Western blot method; format: functional, cell-based; summary of the method: as §2
[26] = tested on: INA-6; assay: Effect on NVP-AUY922-induced HSF-1 mRNA expression in human INA-6 cells at 50 uM preincubated for 4 hrs followed by NVP-AUY922 addition measured after 4 hrs by RT-PCR method; format: functional, cell-based; summary of the method: as §3
[27] = tested on: INA-6; assay: Induction of apoptosis in human INA-6 cells up to 50 uM after 72 hrs by annexin V-FITC/propidium iodide staining-based flow cytometry method; format: functional, cell-based; summary of the method: as §5

Compound: NCCOCCOCCNCCCCOc1ccc(CCC(=O)N(C2CC2)C(C(=O)NCc2ccccc2)c2ccc(Br)cc2)cc1 (racemic)
- inhibition [6]: inactive
- inhibition [7]: inactive
- Activity [8]: inactive
- inhibition [9]: inactive
- inhibition [10]: inactive
- Activity [11]: Active

Compound: N-(2-(Benzylamino)-1-(2-bromophenyl)-2-oxoethyl)-N-cyclopropylcinnamamide
- Activity [20]: Active
- heat shock response inhibition (active/not active) [21]: Active
- heat shock response inhibition (active/not active) [22]: Active
- HSP72 upregulation inhibition (active/not active) [23]: Active
- inhibition [24]: Active
- activity call (active/not active) for inhibition of HSP27 upregulation [25]: Active

Compound: COc1ccc(/C=C/C(=O)N(Cc2ccc(OC)cc2)C(C(=O)NCc2ccccc2)c2ccccc2Br)cc1 (racemic)
- heat shock response inhibition (active/not active) [22]: inactive
- Activity [26]: inactive
- HSP72 upregulation inhibition (active/not active) [23]: inactive
- activity call (active/not active) for inhibition of HSP27 upregulation [25]: inactive
- Activity [27]: inactive

Second part, led by results:

- inhibition [3]: Active
Compound: O=c1cc(N2CCOCC2)oc2c(-c3cccc4c3sc3ccccc34)cccc12
- Activity [1]: Active
- inhibition [2]: Active
- inhibition [4]: Active
- Activity [5]: Active

- inhibition [15]: Active
Compound: NCCOCCOCCNCCOc1ccc(C(C(=O)NCc2ccccc2)N(C(=O)CCc2ccccc2)C2CC2)cc1 (stereo unspecified)
- Activity [12]: Active
- inhibition [13]: Active
- inhibition [14]: Active
- Activity [16]: Active
- inhibition [17]: Active
- inhibition [18]: Active
- Activity [19]: inactive
- Activity [11]: Active
